An excerpt weighted towards active compounds, which were near 4.3% of everything screened.
SDO1 yeast rescue – growth rescue of sdo1-depleted yeast, primary screen, S. cerevisiae, bone marrow failure model | AID 817, 2007 | z-score at 10 µM | S. cerevisiae sdo1-depleted JHY4D growth rescue, OD600 30 h; stronger effect = higher value; pdr5 snq2 efflux-pump mutant strain | 140,000 tested, 0.21% active;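 active means z-score above 3 at both the 24 hr and the 30 hr optical density reads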;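 further: z-score against mean and SD of all compound wells on the same plate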
NF-kB expr up – activators of NF-kB expression in neurons, primary screen, cell-based, HTS; fold change at 12.5 µM; 190,000 tested, 1.6% active; AID 1239, 2008; human neuronal cells, NF-kB reporter expression; stronger effect = higher value; in the data active means fold change above about 3.3
APP 5'UTR act – activators of APP 5'UTR luciferase reporter, primary screen, SH-SY5Y cells; SH-SY5Y APP 5'UTR luciferase reporter, luminescence; zero percent = DMSO vehicle wells; activation, % at 2 µM; 190,000 tested, 1% active; AID 1276, 2008;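 active means activation above a set limit, based on mean plus 3 SD of controls, cut at about 140% in these data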
FLuc inhib CS – firefly luciferase enzyme inhibitors, primary screen, artefact control for luciferase-based inhibitor screens, biochemical, luminescence, ATPLite; 200,000 tested, 1.5% active; inhibition, % at 10 µM; 10 min; Luciferin 4-monooxygenase (Photinus pyralis), P08659;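 active means inhibition above about 50% when tested at 10 µM, limit read from the data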
Target sequence (P08659 whole entry, looked up): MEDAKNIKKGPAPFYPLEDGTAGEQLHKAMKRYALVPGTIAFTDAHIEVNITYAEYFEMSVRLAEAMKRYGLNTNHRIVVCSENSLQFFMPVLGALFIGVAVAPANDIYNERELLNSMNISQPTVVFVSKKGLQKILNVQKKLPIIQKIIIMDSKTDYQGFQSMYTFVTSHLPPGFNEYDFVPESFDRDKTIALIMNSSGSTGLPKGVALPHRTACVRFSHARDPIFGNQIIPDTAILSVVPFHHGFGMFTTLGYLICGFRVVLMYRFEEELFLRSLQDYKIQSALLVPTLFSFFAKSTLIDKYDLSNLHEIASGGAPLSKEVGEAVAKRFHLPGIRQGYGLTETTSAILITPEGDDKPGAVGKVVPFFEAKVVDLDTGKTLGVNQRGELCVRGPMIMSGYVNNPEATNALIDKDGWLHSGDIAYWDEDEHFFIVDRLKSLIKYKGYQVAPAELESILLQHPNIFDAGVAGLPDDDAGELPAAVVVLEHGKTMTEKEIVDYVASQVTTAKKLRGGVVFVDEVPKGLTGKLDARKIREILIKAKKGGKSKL
STAT1 activator – STAT1 signaling activators, primary screen, cell-based, HTS, luciferase reporter; NIH 3T3 STAT1-luciferase reporter, IFN-gamma, luminescence; 100% = IFN-gamma alone, no compound; AID 932, 2007; activation (% of control), % at 5.5 µM; 200,000 tested, 2.6% active;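 active means activation above the screen-wide mean activation plus 3 SD, cut at about 130% in these data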;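 further: raw ratio to IFN-gamma control signal so 100% means no change and 0% no light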
FLuc act counter – FLuc activators, initial screening, artefact control for FLuc-dependent activation tests, biochemical, ATPlite luminescence. ATPlite luciferase biochemical, 10 min; 0 = ATP-free wells, 1 = DMSO control. activation factor at 10 µM. AID 1027, 2008. 200,000 tested, under 10 active;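 active means luciferase activation factor, scaled between plate controls, of at least 2 with compound at 10 µM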
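System: Luciferase/luciferin detection reagent, cell-free biochemical luciferase assay | Medium: PBS buffer for ATP | Dosing: Test compounds dosed from 2 mM stocks in 100% DMSO | Timing: 10 min at ambient temperature | Signal: Luminescence measurement of luciferase light output | Evaluation: Luciferase activation, seen as luminescence increase over controls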
Numbers without * were called inactive.

For O=C(CSc1cccc[n+]1[O-])c1cc(Cl)ccc1Cl the results were NF-kB expr up 7.03*, APP 5'UTR act -26.7, FLuc inhib CS -3.6, STAT1 activator 108.1 and FLuc act counter 1.
For CN(C)c1ccc(NC(=O)/C=C/c2ccccc2Cl)cc1 the results were SDO1 yeast rescue 0.23, NF-kB expr up 1.85, APP 5'UTR act 110.7, FLuc inhib CS 63.9*, STAT1 activator 149.1* and FLuc act counter 0.4.
Screening N#C/C(=C/c1ccc(N2CCCCC2)o1)C(=O)Nc1ccc2ccccc2c1 returned SDO1 yeast rescue -0.31, NF-kB expr up 1.09, APP 5'UTR act 18.0, FLuc inhib CS 29.1, STAT1 activator 112.9 and FLuc act counter 0.7.
For CCC(=O)c1ccc(OC(C)C(=O)NC2(C#N)CCCCC2)cc1 (stereo unspecified) the results were NF-kB expr up 1.21, APP 5'UTR act 19.8, FLuc inhib CS 0.3, STAT1 activator 93.6 and FLuc act counter 1.
Cc1ccc(S(=O)(=O)/C(C#N)=C/c2ccccc2OCc2ccccc2)cc1 was read as SDO1 yeast rescue 0.8, NF-kB expr up 1.59, APP 5'UTR act -8.6, FLuc inhib CS -7.4, STAT1 activator 92.9 and FLuc act counter 1.1.
For Cc1ccc(N/C=C/C(=O)c2cccs2)cc1 the results were NF-kB expr up 1.92, APP 5'UTR act 214.2*, FLuc inhib CS 96.9*, STAT1 activator 22.0 and FLuc act counter 0.
Clc1ccc2c(Cl)c(-c3nnc(-c4ccccc4)o3)sc2c1 was read as APP 5'UTR act 2.0 and STAT1 activator 104.0.
`O=C(Nc1ccc([N+](=O)[O-])cn1)c1ccc2c(c1)OCO2` gave NF-kB expr up 2.49, APP 5'UTR act 74.2, FLuc inhib CS -3.8, STAT1 activator 135.4* and FLuc act counter 1.
`CCOC(=O)c1ccc(NC(=O)c2ccccc2[N+](=O)[O-])cc1` gave SDO1 yeast rescue -0.91, NF-kB expr up 1.57, APP 5'UTR act 15.3, FLuc inhib CS 7.7, STAT1 activator 116.8 and FLuc act counter 0.9.
Cc1ccc2nc(=O)c(NNc3ccccc3)cnc2c1 was read as SDO1 yeast rescue 0.69, NF-kB expr up 1.72, APP 5'UTR act 18.0, FLuc inhib CS 2.6, STAT1 activator 139.4* and FLuc act counter 1.
Screening COc1ccc(OC)c(Nc2nc(-c3cccs3)cs2)c1 returned SDO1 yeast rescue -1.6, NF-kB expr up 1.09, APP 5'UTR act 1.0, FLuc inhib CS -9.4, STAT1 activator 110.2 and FLuc act counter 1.1.
Screening Cc1c(-c2ccccn2)c(=O)[nH]n1-c1ccc(F)cc1 returned NF-kB expr up 3.81*, APP 5'UTR act 124.8, FLuc inhib CS 60.9*, STAT1 activator 104.9 and FLuc act counter 0.4.
For COc1cccc(NC(=O)c2ccn(C)n2)c1 the results were SDO1 yeast rescue 1.17, NF-kB expr up 2.03, APP 5'UTR act 62.0, FLuc inhib CS 17.0, STAT1 activator 126.2 and FLuc act counter 0.8.
`CC(C)n1nnc2c(=O)oc3ccccc3c21` gave SDO1 yeast rescue 0.6, NF-kB expr up 1.07, APP 5'UTR act 16.6, FLuc inhib CS -10.7, STAT1 activator 102.3 and FLuc act counter 1.1.
CCOC(=O)c1cc(-c2ccc(N)cc2)sc1N was read as SDO1 yeast rescue 0.43, NF-kB expr up 3, APP 5'UTR act 19.3, FLuc inhib CS 12.9, STAT1 activator 139.4* and FLuc act counter 0.9.
COc1ccc(C)cc1NC(=O)c1ccccc1NS(=O)(=O)c1cccc2cccnc12 was read as SDO1 yeast rescue -0.73, NF-kB expr up 1, APP 5'UTR act 16.9, FLuc inhib CS -4.2, STAT1 activator 98.7 and FLuc act counter 1.
`COC(=O)/C(=C/c1ccco1)NC(=O)c1ccco1` gave SDO1 yeast rescue 1.68, NF-kB expr up 0.95, APP 5'UTR act 3.7, FLuc inhib CS -3.3, STAT1 activator 98.9 and FLuc act counter 1.
